In general, IC50 refers to the midpoint of a concentration-inhibition curve.

The record followed here is ChEMBL document CHEMBL4823286, “Synthesis and evaluation of novel 2,4-diaminopyrimidines bearing a sulfoxide moiety as anaplastic lymphoma kinase (ALK) inhibition agents” (Bioorg Med Chem Lett, 2021).

The subject of assay [1] is BaF3. The experiment in a line: Antiproliferative activity against mouse BaF3 cells overexpressing ALK assessed as inhibition of cell proliferation measured by CCK8 assay. The class given is functional, cell-based. A digest of the protocol:
(§1)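 Cell proliferation inhibition; IC50 given as mean ± SD of three independent experiments.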
(In general: Tetrazolium dyes change colour on reduction, which living cells bring about.)

For assay [2], the system named is NCI-H2228. The assay can be described thus: Antiproliferative activity against human NCI-H2228 cells assessed as inhibition of cell proliferation measured by CCK8 assay. Format: functional, cell-based. A digest of the protocol: as §1
For assay [3], the system named is NCI-H2228. The experiment in a line: Induction of apoptosis in human NCI-H2228 cells assessed as early apoptotic cells at 25 nM measured after 48 hrs by Annexin V-FITC/PI staining based flow cytometry assay (reference value: 1.58%). The class given is functional. A digest of the protocol:
(§2)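 After 24 h or 48 h exposure (5, 25, 50 nM; DMSO 0.01% control), NCI-H2228 cells were harvested, double-stained with Annexin V-FITC and PI and run on flow cytometry. Stage percentages quantified by software; three experiments, representative shown.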
Background: Flow cytometry measures light scatter and fluorescence of single cells or particles in a stream.

Assay [4] relates to NCI-H2228. The experiment in a line: Induction of apoptosis in human NCI-H2228 cells assessed as necrotic cells at 25 nM measured after 24 hrs by Annexin V-FITC/PI staining based flow cytometry assay (reference value: 0.21%). Format: functional. The essentials:
as §2

Assay [5] concerns NCI-H2228. The experiment in a line: Induction of apoptosis in human NCI-H2228 cells assessed as necrotic cells at 25 nM measured after 48 hrs by Annexin V-FITC/PI staining based flow cytometry assay (reference value: 2.88%). Format: functional. A digest of the protocol: as §2
Assay [6] has as its system NCI-H2228. The experiment in a line: Induction of apoptosis in human NCI-H2228 cells assessed as viable cells at 25 nM measured after 48 hrs by Annexin V-FITC/PI staining based flow cytometry assay (reference value: 95.3%). Format: functional. The following applies: read-out: Activity. A digest of the protocol: as §2
Assay [7] deals with NCI-H2228. The assay can be described thus: Induction of apoptosis in human NCI-H2228 cells assessed as late apoptotic cells at 25 nM measured after 48 hrs by Annexin V-FITC/PI staining based flow cytometry assay (reference value: 0.23%). The class given is functional. A digest of the protocol: as §2
The test system of assay [8] is NCI-H2228. The experiment in a line: Induction of apoptosis in human NCI-H2228 cells assessed as viable cells at 25 nM measured after 24 hrs by Annexin V-FITC/PI staining based flow cytometry assay (reference value: 95.6%). The class given is functional. Conditions: read-out: Activity. A digest of the protocol:
as §2

Assay [9] relates to NCI-H2228. The assay can be described thus: Induction of apoptosis in human NCI-H2228 cells assessed as early apoptotic cells at 25 nM measured after 24 hrs by Annexin V-FITC/PI staining based flow cytometry assay (reference value: 2.18%). The class given is functional. A digest of the protocol:
as §2

In assay [10] the test system is NCI-H2228. The experiment in a line: Induction of apoptosis in human NCI-H2228 cells assessed as late apoptotic cells at 25 nM measured after 24 hrs by Annexin V-FITC/PI staining based flow cytometry assay (reference value: 2.02%). The class given is functional. The essentials:
as §2

`CC[S+]([O-])c1ccccc1Nc1nc(Nc2ccc(N(C)CCN(C)C)cc2OC)ncc1Cl` (configuration not stated): the values for the half-inhibitory concentration (IC50) in [1] and in assay [2] were 26.3 nM and 69.3 nM, respectively.
For `CC[S+]([O-])c1ccccc1Nc1nc(Nc2cc(N)c(N(C)CCN(C)C)cc2OC)ncc1Cl` (configuration not stated), in that order: 75 nM and 2630 nM.
For `CC[S+]([O-])c1cc(F)ccc1Nc1nc(Nc2ccc(N3CCN(C(C)=O)CC3)cc2OC)ncc1Cl` (configuration not stated) the same measures were 85.7 nM and 704 nM.
For `CC[S+]([O-])c1cc(F)ccc1Nc1nc(Nc2ccc(N3CCN(C)CC3)cc2OC)ncc1Cl` (configuration not stated), in that order: 48.9 nM and 104 nM.
`COc1cc(N2CCC(N3CCN(C)CC3)CC2)ccc1Nc1ncc(Cl)c(Nc2ccccc2P(C)(C)=O)n1` [BRIGATINIB]: the Activity in assay [3] amounted to 12.7%; in [4], 0.2%; in assay [5] it was 4.32%; in assay [7], 31%; in assay [9] it was 14.4%; in assay [10], 3.47%. Also, the IC50 in assay [1] came to 8.49 nM; in [2], 31.2 nM. The viability at 0.025 µM in assay [6] stood at 52%; in assay [8], 81.9%.
As for `CCSc1ccccc1Nc1nc(Nc2ccc(N3CCN(C)CC3)cc2OC)ncc1Cl`, the IC50 in assay [1] is 78 nM; in assay [2], 981 nM.
For `COc1cc(N2CCN(C)CC2)ccc1Nc1ncc(Cl)c(Nc2ccccc2[S+]([O-])C(C)C)n1` (configuration not stated), in that order: 32.3 nM and 82.9 nM.
As for `CC[S+]([O-])c1ccccc1Nc1nc(Nc2ccc(N3CCCN(C)CC3)cc2OC)ncc1Cl` (configuration not stated), the IC50 was 23.5 nM in [1] and 51.5 nM in [2].
For `CC[S+]([O-])c1cc(F)ccc1Nc1nc(Nc2ccc(N(C)CCN(C)C)cc2OC)ncc1Cl` (configuration not stated) the same measures were 34.7 nM and 84.3 nM.
For `CC[S+]([O-])c1cc(Cl)ccc1Nc1nc(Nc2ccc(N3CCN(C)CC3)cc2OC)ncc1Cl` (configuration not stated), in that order: 128 nM and 134 nM.
For `CC[S+]([O-])c1ccccc1Nc1nc(Nc2ccc(N3CCN(C)CC3)cc2OC)ncc1Cl` (configuration not stated) the same measures were 13.1 nM and 35.2 nM.
Consider `CCC(=O)Nc1cc(Nc2ncc(Cl)c(Nc3ccc(F)cc3[S+]([O-])CC)n2)c(OC)cc1N(C)CCN(C)C` (configuration not stated), for which the results for the concentration for half-maximal inhibition (IC50) in [1] and in [2] were 47.2 nM and 48.1 nM, respectively.
For `CC[S+]([O-])c1cc(F)ccc1Nc1nc(Nc2ccc(N3CCC(N(C)C)CC3)cc2OC)ncc1Cl` (configuration not stated) the same measures were 79.4 nM and 337 nM.
For `Cc1cc(Nc2ncc(Cl)c(Nc3ccccc3S(=O)(=O)C(C)C)n2)c(OC(C)C)cc1C1CCNCC1` [CERITINIB], in that order: 7.11 nM and 22.1 nM.
For `CC[S+]([O-])c1cc(F)ccc1Nc1nc(Nc2ccc(N(C)C3CCN(C)CC3)cc2OC)ncc1Cl` (configuration not stated), in that order: 82 nM and 1440 nM.
For the molecule `CCC(=O)Nc1cc(Nc2ncc(Cl)c(Nc3ccccc3[S+]([O-])CC)n2)c(OC)cc1N(C)CCN(C)C` (configuration not stated), the IC50 in assay [1] worked out at 35.4 nM; in assay [2] it was 55.4 nM.
For `CC[S+]([O-])c1cc(F)ccc1Nc1nc(Nc2ccc(N3CCCN(C)CC3)cc2OC)ncc1Cl` (configuration not stated), in that order: 26.7 nM and 64.5 nM.
